{"data": "Assay results of several laboratories", "target": "RAF proto-oncogene serine/threonine-protein kinase (RAF1, Homo sapiens, UniProt P04049)", "note": "Protocols differ between the studies behind these lines."}
{"Compound": "C#Cc1cc(-c2cc(Nc3nc(N[C@@H](C)c4ccc(F)cn4)ncc3Cl)n[nH]2)ccc1C=O", "test": "enzyme activity, inhibitor", "setting": "0.2 µM", "endpoint": "inhibition", "value": "13.8%"}
{"Compound": "Cc1ccc(NC(=O)c2ccnc(C(F)(F)F)c2)cc1-c1cc(OCCO)nc(N2CCOCC2)c1", "test": "binding, competition with immobilised ligand", "setting": "1 µM", "endpoint": "remaining binding", "value": "1.2%"}
{"Compound": "N#Cc1ccc(NC(=O)Nc2ccccc2)cc1", "test": "cell-free assay, competition with immobilised ligand", "setting": "25 µM", "endpoint": "remaining binding", "value": "98%"}
{"Compound": "COc1ccc2oc(-c3ccc4nc(N)oc4c3)c/c(=N\\c3ccccc3NC(=O)CCN)c2c1", "test": "binding", "setting": "1 µM", "endpoint": "remaining binding", "value": "104%"}
{"Compound": "Cc1cc(O)c(-c2ccc([C@@H](C)CN(C)C)cc2)c2c1[nH]c(=O)c1sccc12", "test": "enzyme activity, inhibitor", "setting": "0.1 µM", "endpoint": "inhibition", "value": "7.07%"}
{"Compound": "COc1ccc2[nH]c3c4[nH]c5ccc(OC)cc5c4c4c(c3c2c1)C(=O)NC4=O", "test": "binding, competition with immobilised ligand", "setting": "1 µM", "endpoint": "remaining binding", "value": "100%"}
{"Compound": "C=CC(=O)N1CCC([C@@H]2CCNc3c(C(N)=O)c(-c4ccc(Oc5ccccc5)cc4)nn32)CC1", "test": "enzyme activity, inhibitor", "setting": "1 µM", "endpoint": "inhibition", "value": "0%"}
{"Compound": "C#Cc1cnc(Nc2ccnc(CO)c2)nc1Nc1ccccc1S(C)(=O)=NC#N (stereo not shown)", "test": "cell-free assay", "setting": "1 µM", "endpoint": "remaining signal", "value": "85%"}
{"Compound": "CO[C@@H]1[C@H](N(C)C(=O)c2ccccc2)C[C@H]2O[C@]1(C)n1c3ccccc3c3c4c(c5c6ccccc6n2c5c31)C(=O)NC4", "test": "enzyme activity, inhibitor", "setting": "1 µM", "endpoint": "inhibition", "value": "0%"}
{"Compound": "CCCCC(=O)Nc1ccc(-c2ccc3ncn(CCC)c(=O)c3c2)cn1", "test": "binding, competition with immobilised ligand", "setting": "0.5 µM", "endpoint": "remaining binding", "value": "80%"}
